According to ChEMBL document CHEMBL4325856, “Synthesis of cinnamic amide derivatives and their anti-melanogenic effect in α-MSH-stimulated B16F10 melanoma cells” (Eur J Med Chem, 2019):
The source made the active and inactive calls. The calls are words filed in the database; no cut-off is given here.

Experiments:
B16-F10 [1] = assay: Antimelanogenic activity in alpha-MSH-stimulated mouse B16F10 cells assessed as reduction in melanin content at 25 uM treated at 24 hrs post alpha-MSH stimulation and measured after 24 hrs relative to control; type: functional; set-up: scale not given: the % may be the effect or the level left
Procedure, shortened: (§1)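 Cells grown in 24-well plates for 24 h, then stimulated with 1 µM α-MSH and treated with 0, 5, 10 or 25 µM test agent (kojic acid 25 µM as reference) for 24 h. Washed with PBS, melanin dissolved in 200 µL 1N NaOH, absorbance read at 405 nm. Triplicate; means ± SEM, one-way ANOVA with Tukey's test.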

[2] = target: T1, Tyrosinase (Agaricus bisporus) (UniProt O42713); assay: Potency index, ratio of compound effect to kojic acid effect for inhibition of mushroom tyrosinase at 25 uM using L-tyrosine as substrate
T1 sequence (whole entry): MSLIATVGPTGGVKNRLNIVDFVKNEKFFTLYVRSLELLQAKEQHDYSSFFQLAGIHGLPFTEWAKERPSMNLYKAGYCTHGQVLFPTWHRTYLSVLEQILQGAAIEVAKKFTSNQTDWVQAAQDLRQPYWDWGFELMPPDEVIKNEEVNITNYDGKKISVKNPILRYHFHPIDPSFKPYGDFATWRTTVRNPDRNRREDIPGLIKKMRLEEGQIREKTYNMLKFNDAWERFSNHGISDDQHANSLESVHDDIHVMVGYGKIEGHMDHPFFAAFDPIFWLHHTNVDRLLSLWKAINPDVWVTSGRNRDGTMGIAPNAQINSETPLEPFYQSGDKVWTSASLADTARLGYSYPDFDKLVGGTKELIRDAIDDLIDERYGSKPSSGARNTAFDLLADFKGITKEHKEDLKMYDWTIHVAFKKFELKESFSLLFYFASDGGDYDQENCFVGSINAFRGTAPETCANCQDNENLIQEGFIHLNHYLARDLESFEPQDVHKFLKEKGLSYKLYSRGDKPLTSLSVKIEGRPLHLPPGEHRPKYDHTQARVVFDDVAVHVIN

B16-F10 [3] = assay: Antimelanogenic activity in alpha-MSH-stimulated mouse B16F10 cells assessed as reduction in melanin content treated at 24 hrs post alpha-MSH stimulation and measured after 24 hrs; type: functional, cell-based; procedure, shortened: as §1
B16-F10 [4] = assay: Cytotoxicity against mouse B16F10 cells assessed as reduction in cell viability at 5 to 25 uM after 24 hrs by WST8 assay; type: cell-based; conditions: b16-f10, 24 h
Procedure, shortened: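 Murine B16F10 cells in DMEM with 10% FBS and penicillin/streptomycin at 37 °C, 5% CO2, in 96-well plates. Pre-cultured cells exposed to 0, 5, 10 or 25 µM for 24 h. WST-8 reagent then added for 30 min to 2 h, absorbance read at 450 nm, viability given as % of control. Triplicate; means ± SEM.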

[5] = target: T1, Tyrosinase (Agaricus bisporus); conditions: at 25 µM
[6] = target: T2, Tyrosinase (Mus musculus) (UniProt P11344); assay: Inhibition of tyrosinase in alpha-MSH-stimulated mouse B16F10 cells assessed as reduction in dopachrome production using L-DOPA as substrate measured after 24 hrs by spectrophotometric method
T2 sequence (whole entry): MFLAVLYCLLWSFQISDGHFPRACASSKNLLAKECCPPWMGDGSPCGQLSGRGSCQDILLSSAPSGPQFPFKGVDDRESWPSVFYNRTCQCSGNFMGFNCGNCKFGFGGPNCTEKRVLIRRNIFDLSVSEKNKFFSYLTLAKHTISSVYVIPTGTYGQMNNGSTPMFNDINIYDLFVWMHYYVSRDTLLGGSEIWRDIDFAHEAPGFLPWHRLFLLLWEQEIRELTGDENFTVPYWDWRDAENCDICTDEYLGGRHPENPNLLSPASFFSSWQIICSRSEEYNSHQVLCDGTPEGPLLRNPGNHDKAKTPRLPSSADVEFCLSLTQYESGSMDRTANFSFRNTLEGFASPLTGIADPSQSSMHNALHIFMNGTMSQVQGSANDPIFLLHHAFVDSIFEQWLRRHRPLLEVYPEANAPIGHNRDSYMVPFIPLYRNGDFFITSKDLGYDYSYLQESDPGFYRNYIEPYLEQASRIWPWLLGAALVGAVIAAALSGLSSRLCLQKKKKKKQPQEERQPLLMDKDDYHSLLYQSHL
Procedure, shortened: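 B16F10 cells activated with 1 µM α-MSH, then given 0, 5, 10 or 25 µM test agent or 25 µM kojic acid for 24 h. Cells washed with PBS and lysed in 50 mM PBS pH 6.8 with 0.1 mM PMSF and 1% Triton X-100. Lysate frozen at -80 °C for 30 min, spun 12,000 rpm 30 min at 4 °C. Supernatant (80 µL) mixed with 20 µL 10 mM L-dopa, 37 °C for 30 min, OD read at 500 nm. Triplicate.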

Tyrosinase = target: T3, Tyrosinase (Agaricus bisporus, UniProt O42713); assay: Inhibition of mushroom tyrosinase using L-tyrosine as substrate incubated for 30 mins by spectrophotometric method
T3 sequence (O42713 whole entry): T1 sequence (whole entry)
Procedure, shortened: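 Mushroom tyrosinase with test sample (final 25 µM) in substrate mix of 14.7 mM potassium phosphate buffer and 293 µM L-tyrosine (1:1, v/v), incubated 30 min at 37 °C. Dopachrome absorbance read at 450 nm; % inhibition calculated against untreated control. Kojic acid 25 µM and arbutin 400 µM as positive controls. Triplicate; means ± SEM.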

[7] = target: T1, Tyrosinase (Agaricus bisporus); assay: Competitive inhibition of mushroom tyrosinase at 10 to 40 nM using varying levels of L-tyrosine as substrate by Lineweaver-Burk plot analysis
Procedure, shortened: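 Mushroom tyrosinase (200 units) with inhibitor at 10, 20 and 40 nM and L-tyrosine 0.03125 to 16 mM, in 50 mM potassium phosphate pH 6.5. Initial dopachrome formation rate taken as ΔOD475/min. Km and Vmax from Lineweaver–Burk plots (1/V vs 1/[S]); Ki from modified Michaelis–Menten equation. Triplicate.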

Which Activity (B16-F10 [1]) does the source give for `COc1cc(/C=C/C(=O)NCc2ccccc2)ccc1O` here?
The Activity was 80.43%.

And the Ratio [2]?
Its Ratio is 3.

And the Activity (B16-F10 [3])?
Its Activity is “Dose-dependent effect”.

And the Activity (B16-F10 [4])?
Its Activity is “Non-Toxic”.

What about the inhibition [5] of the same compound?
The inhibition was 82.9%.

What about the inhibition [6] of the same compound?
The inhibition was “Dose-dependent effect”.

Which results are given for `CCN(CC)C(=O)/C=C/c1ccc(O)cc1O`?
IC50 (Tyrosinase): 11.2 nM; Activity (B16-F10 [1]): 78.07%; Ratio [2]: 3; Activity (B16-F10 [3]): Dose-dependent effect; Activity (B16-F10 [4]): Non-Toxic; inhibition [5]: 96.2%; inhibition [7]: Active; inhibition [6]: Dose-dependent effect

How did the inhibition [5] turn out when `CCN(CC)C(=O)/C=C/c1ccc(O)c(OC)c1` was run?
The inhibition was 61.9%.

For `O=C(/C=C/c1ccc(O)c(O)c1)NCc1ccccc1`, which inhibition [5] is on record?
Its inhibition is 10%.

What does the source list for `O=C(/C=C/c1ccc(O)cc1O)NCc1ccccc1`?
Activity (B16-F10 [1]): 65.84%; Ratio [2]: 3; Activity (B16-F10 [3]): Dose-dependent effect; Activity (B16-F10 [4]): Non-Toxic; inhibition [5]: 85.4%; inhibition [6]: Dose-dependent effect

With `O=c1cc(CO)occ1O` [KOJIC ACID] as the compound, how does the Activity (B16-F10 [1]) read?
The Activity was 44.26%.

With `COc1ccc(C2CC(=O)Nc3ccccc32)cc1O` (configuration not stated) as the compound, how does the inhibition [5] read?
The inhibition was 25.9%.

With `CCN(CC)C(=O)/C=C/c1ccc(OC)c(O)c1` as the compound, how does the inhibition [5] read?
The inhibition was 20.7%.

How did the inhibition [5] turn out when `COc1cc(C2CC(=O)Nc3ccccc32)ccc1O` (configuration not stated) was run?
The inhibition was “inactive”.

Which inhibition [5] does the source give for `O=C1CC(c2ccc(O)cc2)c2ccccc2N1` (configuration not stated) here?
The inhibition was “inactive”.

With `O=C(/C=C/c1ccc(O)c(O)c1)Nc1ccccc1` as the compound, how does the inhibition [5] read?
The inhibition was “inactive”.

Which inhibition [5] does the source give for `COc1ccc(/C=C/C(=O)Nc2ccccc2)cc1O` here?
Its inhibition is 29.7%.

With `COc1ccc(/C=C/C(=O)NCc2ccccc2)cc1O` as the compound, how does the inhibition [5] read?
Its inhibition is 31.5%.

With `O=C1CC(c2ccc(O)c(O)c2)c2ccccc2N1` (configuration not stated) as the compound, how does the inhibition [5] read?
Its inhibition is “inactive”.

`COc1cc(/C=C/C(=O)Nc2ccccc2)ccc1O` was tested. Which inhibition [5] did it give?
Its inhibition is 59%.

Which inhibition [5] does the source give for `CCN(CC)C(=O)/C=C/c1ccc(O)c(O)c1` here?
Its inhibition is “inactive”.

Which inhibition [5] does the source give for `CCN(CC)C(=O)/C=C/c1ccc(O)cc1` here?
The inhibition was “inactive”.

`O=C(/C=C/c1ccc(O)cc1)NCc1ccccc1` was tested. Which inhibition [5] did it give?
The inhibition was “inactive”.

For `O=C(/C=C/c1ccc(O)cc1O)Nc1ccccc1`, which IC50 (Tyrosinase) is on record?
The IC50 was 25.6 nM.

And the Activity (B16-F10 [1])?
The Activity was 63.97%.

And the Ratio [2]?
The Ratio was 3.

What about the Activity (B16-F10 [3]) of the same compound?
Its Activity is “Dose-dependent effect”.

And the Activity (B16-F10 [4])?
The Activity was “Non-Toxic”.

And the inhibition [7]?
Its inhibition is “Active”.

What about the inhibition [6] of the same compound?
The inhibition was “Dose-dependent effect”.
